Data reported in publication PMC4181337 (Metallomics : integrated biometal science, 2013).
Values joined by “and” are separate entries in the source; they are usually repeats but may differ in a detail not shown here. Equal values may be shown once.

Legend:
human red blood cells = conditions: inhibitor of the general anion transporter; cited from earlier work
[1] = Beagle dog, intravenous, radiolabeled; cited from earlier work
[2] = Serum total V pharmacokinetics; assay type: in vivo, human
Outline: (§1)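 Diabetic patients were dosed with oral VOSO4 for forty days, followed by a sixteen-day washout, with periodic blood sampling. Total V was measured by GFAAS against a same-day standard curve; serum was run directly and whole blood after extra preparation. Decline was fitted to a one-compartment first-order model using the last dosing day plus three later points, giving k and half time. Accumulation was fitted using the washout k. AUC in (ng/mL)days was calculated for the exposure and decline phases.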

[3] = Whole blood total V pharmacokinetics; assay type: in vivo, human
Outline: as §1

[4] = 24 hour urinary V clearance at steady state; assay type: in vivo, human
Outline: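 Type 2 diabetic patients took VOSO4 orally as tablets with meals, 3 per day, for six weeks. 24 hour urine was collected at steady state, with one to three collections per patient. Urine was analysed directly for total V by Zeeman-corrected GFAAS against a standard curve run the same day. Steady-state urinary V output was taken as the minimum amount absorbed.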

[5] = tested on: patients with type 2 diabetes; assay type: in vivo, human
Outline: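 Patients took placebo, then oral VOSO4 tablets with meals (3/day) for six weeks. They self-monitored blood glucose before meals and at bedtime daily, reported as weekly averages. Two-step euglycemic-hyperinsulinemic clamps were run before and after treatment: overnight low-dose insulin to normalise glucose, then primed-continuous insulin at 0.5 and then 1.0 mU/kg/min, 2 h each. Glucose was checked every 5 min with variable glucose infusion. M was normalised to body mass.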

[6] = tested on: patients with type 2 diabetes; conditions: two higher dose groups (50, 100 mg V), six weeks; cited from earlier work
[7] = tested on: patients with type 2 diabetes; assay: Adverse symptoms reported during the clinical study; assay type: in vivo, human; conditions: doses of V used in this clinical study; not severe enough to drop subjects
[8] = 25 mg V/day oral as VOSO4, 6 weeks, group mean
[9] = 25 mg V/day oral as VOSO4, group mean
[10] = 50 mg V/day oral as VOSO4, 6 weeks, group mean ± SD
[11] = 50 mg V/day oral as VOSO4, 6 weeks, individual patient
[12] = 50 mg V/day oral as VOSO4, exposure and decline phases, individual patient
[13] = 50 mg V/day oral as VOSO4, group mean ± SD
[14] = 100 mg V/day oral as VOSO4, 6 weeks, group mean ± SD
[15] = 100 mg V/day oral as VOSO4, 6 weeks, individual patient
[16] = 100 mg V/day oral as VOSO4, exposure and decline phases, individual patient
[17] = 100 mg V/day oral as VOSO4, group mean ± SD
[18] = patients taking 100 mg V per day
[19] = of the 8 patients receiving 100 mg V/day

For `[O]=[V]([O-])([O-])[O-]` [vanadate], the “uptake by human red blood cells in the presence of DIDS” value (human red blood cells) is given as “blocked” and the “half time of single exponential decline (majority of the dose)” value [1] is given as 24 h.
With `O=S(=O)([O-])[O-].[O]=[V+2]` [vanadyl sulfate] the “Pk Serum V” value [2, 8] was 18.9 ng/mL, the “SS Serum V” value [2, 8] was 15.4 ng/mL and the “Pk Serum V” value ([2]; 25 mg V/day oral as VOSO4, 6 weeks, individual patient) was 16.7 ng/mL and 21.1 ng/mL. For the same compound, the “Ser V t1/2” value [2, 9] was 64.8 h, the “Pk Serum V” value [2, 10] was 81.7 ± 40 ng/mL and 81.7 ± 40.5 ng/mL and the “SS Serum V” value [2, 10] was 63.1 ± 37.8 ng/mL. The “Pk Serum V” value [2, 11] was 125 ng/mL and 87.0 ng/mL and 114 ng/mL and 30.2 ng/mL and 51.7 ng/mL, the “AUC Serum V” value [2, 12] was 3538 (ng/mL)days and 1747 (ng/mL)days and 3894 (ng/mL)days and 946 (ng/mL)days and 617 (ng/mL)days and the “AUC Serum V” value [2, 13] was 2149 ± 1494 (ng/mL)days. The “Ser V t1/2” value [2, 13] was 113 ± 38.4 h, the “ratio of serum AUC to whole blood AUC, mean value” ([2]; 50 mg dose group) was 1.07±0.86 (ng/mL)days and the “Pk Serum V” value [2, 14] was 319 ± 268 ng/mL. The “SS Serum V” value [2, 14] was 314 ± 178 ng/mL, the “Pk Serum V” value [2, 15] was 252 ng/mL and 227 ng/mL and 423 ng/mL and 906 ng/mL and 213 ng/mL and 368 ng/mL and 144 ng/mL and the “AUC Serum V” value [2, 16] was 8695 (ng/mL)days and 8328 (ng/mL)days and 15779 (ng/mL)days and 26713 (ng/mL)days and 8041 (ng/mL)days and 11412 (ng/mL)days and 4781 (ng/mL)days. The “AUC Serum V” value [2, 17] was 11965 ± 7340 (ng/mL)days, the “Ser V t1/2” value [2, 17] was 110 ± 60 h and the “ratio of serum AUC to whole blood AUC, mean value” ([2]; 100 mg dose group) was 1.65±0.32 (ng/mL)days. For the same compound, the “fold increase in steady state serum V concentration” value ([2]; 25 to 50 mg dose groups) was 4 fold, the “fold increase in steady state serum V concentration” value ([2]; 50 to 100 mg dose groups) was 5 fold and the “Pk Blood V” value [3, 10] was 85 ± 54 ng/mL. For the same compound, the “SS Blood V” value [3, 10] was 65 ± 39 ng/mL, the “Pk Blood V” value [3, 11] was 163 ng/mL and 26 ng/mL and 109 ng/mL and 50 ng/mL and 75 ng/mL and the “Bld V t1/2” value ([3]; 50 mg V/day oral as VOSO4, decline phase, individual patient) was 240 h and 69.6 h and 106 h and 93.6 h and 161 h. For the same compound, the “AUC Blood V” value [3, 12] was 3762 (ng/mL)days and 701 (ng/mL)days and 3474 (ng/mL)days and 2025 (ng/mL)days and 1788 (ng/mL)days, the “AUC Blood V” value [3, 13] was 2351 ± 1264 (ng/mL)days and the “Bld V t1/2” value [3, 13] was 134 ± 67.2 h. For the same compound, the “Pk Blood V” value [3, 14] was 201 ± 200 ng/mL, the “SS Blood V” value [3, 14] was 205 ± 164 ng/mL and the “Pk Blood V” value [3, 15] was 136 ng/mL and 132 ng/mL and 264 ng/mL and 654 ng/mL and 95 ng/mL and 225 ng/mL. The “Bld V t1/2” value ([3]; 100 mg V/day oral as VOSO4, decline phase, individual patient) was 96 h and 103 h and 173 h and 146 h and 50.4 h and 72 h and 209 h, the “AUC Blood V” value [3, 16] was 5648 (ng/mL)days and 5863 (ng/mL)days and 10552 (ng/mL)days and 20245 (ng/mL)days and 3741 (ng/mL)days and 6998 (ng/mL)days and 2341 (ng/mL)days and the “AUC Blood V” value [3, 17] was 7912 ± 6023 (ng/mL)days. The “Bld V t1/2” value [3, 17] was 122 ± 57.6 h, the “Mean Urine [V] at Steady State” value [4, 9] was 54 ng/mL and the “Mean Urine [V] at Steady State” value ([4]; 25 mg V/day oral as VOSO4, individual patient) was 60 ng/mL and 47 ng/mL. For the same compound, the “24 hour urinary V output at steady state” value ([4]; 50 mg V group, oral vanadyl sulfate) was 0.18 ± 0.24 mg, the “Mean Urine [V] at Steady State” value [4, 13] was 59 ± 80 ng/mL and the “Mean Urine [V] at Steady State” value ([4]; 50 mg V/day oral as VOSO4, individual patient) was 215 ng/mL and 29 ng/mL and 165 ng/mL and 18 ng/mL and 22 ng/mL. For the same compound, the “24 hour urinary V output at steady state” value ([4]; 100 mg V group, oral vanadyl sulfate) was 0.97 ± 0.84 mg, the “Mean Urine [V] at Steady State” value [4, 17] was 654 ± 705 ng/mL and the “Mean Urine [V] at Steady State” value ([4]; 100 mg V/day oral as VOSO4, individual patient) was 412 ng/mL and 468 ng/mL and 457 ng/mL and 2199 ng/mL and 207 ng/mL and 703 ng/mL and 135 ng/mL. For the same compound, the “absorbed fraction of the administered V” value ([4]; 16 type 2 diabetic patients, oral vanadyl sulfate) was “about 1%”, the “absorption of the administered dose” value ([4]; 50 and 100 mg V groups, estimated from steady state urinary output) was no more than 1% and the V excreted [4, 18] was “approximately 1 mg V per day”. For the same compound, the “absorption of V entering the GI tract” value [4, 18] was 1%, the “absorption of V, of the daily dose” value ([4]; three doses of V used (25, 50, 100 mg/day)) was “less than 1%” and the “patients with improved responses for all three variables” value ([5]; of the 5 patients receiving 50 mg V/day) was 2. The “patients who responded well for all three variables” value [5, 19] was “three”, the “patients who responded well for two variables” value [5, 19] was “four” and the “patients with improved fasting blood glucose” value [6] was “approximately 50%”. The adverse symptoms [7] was “symptoms of gastrointestinal distress”.
In the case of `CC(=O)/C=C(/C)[O-].CC(=O)/C=C(/C)[O-].[O]=[V+2]` [VO(acac)2], the “uptake by human red blood cells in the presence of DIDS” value (human red blood cells) is listed as “no change”.
In the case of `O=S(=O)([O-])[O-].[O]=[V+2]` [vanadyl], the “half time of single exponential decline (majority of the dose)” value [1] is given as 24 h.
